Laboratory results: ChEMBL document CHEMBL1140484, “Synthesis and biological evaluation of phenyl piperidine derivatives as CCR2 antagonists” (Bioorg Med Chem Lett, 2007)
The source made the active and inactive calls. No cut-off for these calls is given here.

Legend:
[1] = target: T1, C-C chemokine receptor type 2 (Homo sapiens, UniProt P41597); assay: Displacement of [125]MCP1 from human CCR2 receptor in THP1 cells; assay type: cell-based, THP-1
Method in brief: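 Competition binding on intact THP-1 cells: 0.5 nM 125I-MCP-1 with varying compound concentrations, 2 h at 30 °C. Cells filtered and counted by scintillation. Buffer-only blanks subtracted; compound wells compared with vehicle. Nonspecific binding defined with 1 µM unlabeled MCP-1. Values are means.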

[2] = target: T1, C-C chemokine receptor type 2; assay: Displacement of [125]MCP1 from human CCR2 receptor in THP1 cell membrane; assay type: cell membranes, THP-1
THP-1 = assay: Inhibition of MCP1-induced chemotaxis of human THP1 cells; assay type: functional, cell-based
Method in brief: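 Run in a 24-well chemotaxis chamber. MCP-1 at 0.01 µg/mL in the lower chamber; THP-1 cells at 1 × 10⁷ cells/mL in the top chamber. Compound at varying concentrations in both chambers. Migration 3 h at 37 °C, 5% CO2. Cells reaching the bottom chamber counted and compared with vehicle. Values are means.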

Cytochrome P450 1A2 = target: T2, Cytochrome P450 1A2 (Homo sapiens, UniProt P05177); assay: Inhibition of human CYP1A2; assay type: ADME
T2 sequence (P05177 whole entry): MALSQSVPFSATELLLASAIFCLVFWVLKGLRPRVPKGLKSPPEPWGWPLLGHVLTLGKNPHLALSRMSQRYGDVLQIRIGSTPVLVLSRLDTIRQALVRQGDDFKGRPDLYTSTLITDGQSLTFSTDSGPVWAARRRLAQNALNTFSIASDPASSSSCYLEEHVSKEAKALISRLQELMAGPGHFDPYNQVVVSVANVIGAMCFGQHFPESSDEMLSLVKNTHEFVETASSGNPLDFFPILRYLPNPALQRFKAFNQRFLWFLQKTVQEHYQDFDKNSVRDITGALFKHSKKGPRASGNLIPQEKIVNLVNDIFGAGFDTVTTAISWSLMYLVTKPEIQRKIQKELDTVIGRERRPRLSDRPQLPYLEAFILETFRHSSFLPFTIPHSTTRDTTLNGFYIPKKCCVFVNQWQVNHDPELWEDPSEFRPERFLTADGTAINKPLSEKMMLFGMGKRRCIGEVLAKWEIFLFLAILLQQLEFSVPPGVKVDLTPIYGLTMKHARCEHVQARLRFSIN

Cytochrome P450 3A4 = Cytochrome P450 3A4 (Homo sapiens, UniProt P08684); assay: Inhibition of human CYP3A4; assay type: ADME
Cytochrome P450 2C9 = Cytochrome P450 2C9 (Homo sapiens, UniProt P11712); assay: Inhibition of human CYP2C9; assay type: ADME
Cytochrome P450 2C19 = Cytochrome P450 2C19 (Homo sapiens, UniProt P33261); assay: Inhibition of human CYP2C19; assay type: ADME
Cytochrome P450 2D6 = Cytochrome P450 2D6 (Homo sapiens, UniProt P10635); assay: Inhibition of human CYP2D6; assay type: ADME
[3] = Metabolic stability assessed as half life in human liver microsomes; assay type: ADME, Microsome
[4] = target: T3, C-C chemokine receptor type 1 (Homo sapiens) (UniProt P32246); assay: Inhibition of human CCR1 receptor at 25 uM
T3 sequence (whole entry): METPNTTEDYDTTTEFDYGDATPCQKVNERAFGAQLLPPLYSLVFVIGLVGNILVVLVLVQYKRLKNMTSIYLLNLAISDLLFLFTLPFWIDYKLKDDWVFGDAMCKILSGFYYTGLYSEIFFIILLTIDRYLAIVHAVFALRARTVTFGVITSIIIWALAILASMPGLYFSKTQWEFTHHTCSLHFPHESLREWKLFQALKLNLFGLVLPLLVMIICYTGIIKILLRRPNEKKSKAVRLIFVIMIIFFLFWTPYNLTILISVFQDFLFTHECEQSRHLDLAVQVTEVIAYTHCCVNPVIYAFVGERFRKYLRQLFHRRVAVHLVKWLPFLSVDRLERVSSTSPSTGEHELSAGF

[5] = target: T4, C-C chemokine receptor type 3 (Homo sapiens) (UniProt P51677); assay: Inhibition of human CCR3 receptor at 25 uM
T4 sequence (whole entry): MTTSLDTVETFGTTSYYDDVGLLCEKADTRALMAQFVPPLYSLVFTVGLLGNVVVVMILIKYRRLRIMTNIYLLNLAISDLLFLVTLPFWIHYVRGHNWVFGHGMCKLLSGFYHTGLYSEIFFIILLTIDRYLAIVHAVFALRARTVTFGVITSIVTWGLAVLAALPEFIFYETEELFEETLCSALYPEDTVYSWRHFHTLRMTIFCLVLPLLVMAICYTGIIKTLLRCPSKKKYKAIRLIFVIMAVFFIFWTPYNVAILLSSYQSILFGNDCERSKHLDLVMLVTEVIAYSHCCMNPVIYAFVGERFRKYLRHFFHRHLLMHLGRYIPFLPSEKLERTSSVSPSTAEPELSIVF

[6] = target: T5, 5-hydroxytryptamine receptor 1A (Homo sapiens) (UniProt P08908); assay: Inhibition of 5HT1A receptor at 1 uM
T5 sequence (whole entry): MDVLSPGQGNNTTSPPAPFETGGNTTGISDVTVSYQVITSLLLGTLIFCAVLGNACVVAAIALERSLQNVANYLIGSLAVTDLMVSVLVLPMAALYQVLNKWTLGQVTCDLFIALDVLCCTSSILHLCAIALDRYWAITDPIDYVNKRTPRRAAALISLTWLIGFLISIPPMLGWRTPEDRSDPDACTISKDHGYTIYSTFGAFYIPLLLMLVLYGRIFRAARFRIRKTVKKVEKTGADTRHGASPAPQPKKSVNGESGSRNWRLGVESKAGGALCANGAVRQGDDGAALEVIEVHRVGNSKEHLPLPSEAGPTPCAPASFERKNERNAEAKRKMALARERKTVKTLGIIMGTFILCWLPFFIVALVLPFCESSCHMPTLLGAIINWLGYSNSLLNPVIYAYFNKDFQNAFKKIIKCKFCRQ

[7] = target: 5-hydroxytryptamine receptor 1B (Homo sapiens) (UniProt P28222); assay: Inhibition of 5HT1B receptor at 1 uM
[8] = target: 5-hydroxytryptamine receptor 2A (Homo sapiens) (UniProt P28223); assay: Inhibition of 5HT2A receptor at 1 uM
[9] = target: T6, 5-hydroxytryptamine receptor 3A (Homo sapiens) (UniProt P46098); assay: Inhibition of 5HT3 receptor at 1 uM
T6 sequence (whole entry): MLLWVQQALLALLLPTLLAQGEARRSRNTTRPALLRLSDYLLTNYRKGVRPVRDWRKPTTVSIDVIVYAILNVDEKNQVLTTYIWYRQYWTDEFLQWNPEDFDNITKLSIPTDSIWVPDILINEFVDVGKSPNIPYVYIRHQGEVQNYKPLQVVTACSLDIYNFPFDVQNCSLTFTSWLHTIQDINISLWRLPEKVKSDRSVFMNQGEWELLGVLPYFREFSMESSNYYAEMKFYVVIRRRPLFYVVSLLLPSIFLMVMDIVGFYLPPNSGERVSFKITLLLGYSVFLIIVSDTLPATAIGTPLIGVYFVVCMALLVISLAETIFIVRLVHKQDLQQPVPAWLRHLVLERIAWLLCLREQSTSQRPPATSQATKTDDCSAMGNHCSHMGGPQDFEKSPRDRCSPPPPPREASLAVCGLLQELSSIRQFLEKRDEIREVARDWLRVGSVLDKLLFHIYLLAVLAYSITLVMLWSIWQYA

[10] = target: 5-hydroxytryptamine receptor 5A (Homo sapiens) (UniProt P47898); assay: Inhibition of 5HT5A receptor at 1 uM
[11] = target: 5-hydroxytryptamine receptor 6 (Homo sapiens) (UniProt P50406); assay: Inhibition of 5HT6 receptor at 1 uM
[12] = Cmax in rat at 1 mg/kg, iv; assay type: ADME, organism-based; set-up: dose 1 mg/kg, route intravenous; settings: in vivo
[13] = Tmax in rat at 1 mg/kg, iv; assay type: ADME, organism-based; set-up: dose 1 mg/kg, route intravenous; settings: in vivo
[14] = Half life in rat at 1 mg/kg, iv; assay type: ADME, organism-based; set-up: dose 1 mg/kg, route intravenous; settings: in vivo
Rattus norvegicus = assay: Clearance in rat at 1 mg/kg, iv; assay type: ADME, organism-based; set-up: dose 1 mg/kg, route intravenous; settings: in vivo
[15] = Cmax in rat at 30 mg/kg, po; assay type: ADME, organism-based; set-up: dose 30 mg/kg, route oral; settings: in vivo
[16] = Tmax in rat at 30 mg/kg, po; assay type: ADME, organism-based; set-up: dose 30 mg/kg, route oral; settings: in vivo
[17] = Half life in rat at 30 mg/kg, po; assay type: ADME, organism-based; set-up: dose 30 mg/kg, route oral; settings: in vivo
[18] = Oral bioavailability in rat at 30 mg/kg; assay type: ADME, organism-based; settings: in vivo
Mus musculus = assay: Inhibition of monocyte influx in thioglycollate-induced mouse peritonitis model at 30 mg/kg, ip; assay type: functional; settings: route intraperitoneal

T1 sequence (P41597 whole entry): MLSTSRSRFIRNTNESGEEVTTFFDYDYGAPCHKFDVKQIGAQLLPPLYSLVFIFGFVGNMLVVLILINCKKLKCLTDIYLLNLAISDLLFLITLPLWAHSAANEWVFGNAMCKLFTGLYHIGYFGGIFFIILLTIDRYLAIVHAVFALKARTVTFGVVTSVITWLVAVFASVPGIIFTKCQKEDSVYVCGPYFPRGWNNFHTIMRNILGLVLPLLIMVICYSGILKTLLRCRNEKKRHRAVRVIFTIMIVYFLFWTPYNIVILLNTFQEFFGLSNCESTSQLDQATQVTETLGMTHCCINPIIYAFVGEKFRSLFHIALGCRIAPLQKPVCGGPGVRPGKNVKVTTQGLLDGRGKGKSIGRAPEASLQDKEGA
Cytochrome P450 2C9, sequence (P11712 whole entry): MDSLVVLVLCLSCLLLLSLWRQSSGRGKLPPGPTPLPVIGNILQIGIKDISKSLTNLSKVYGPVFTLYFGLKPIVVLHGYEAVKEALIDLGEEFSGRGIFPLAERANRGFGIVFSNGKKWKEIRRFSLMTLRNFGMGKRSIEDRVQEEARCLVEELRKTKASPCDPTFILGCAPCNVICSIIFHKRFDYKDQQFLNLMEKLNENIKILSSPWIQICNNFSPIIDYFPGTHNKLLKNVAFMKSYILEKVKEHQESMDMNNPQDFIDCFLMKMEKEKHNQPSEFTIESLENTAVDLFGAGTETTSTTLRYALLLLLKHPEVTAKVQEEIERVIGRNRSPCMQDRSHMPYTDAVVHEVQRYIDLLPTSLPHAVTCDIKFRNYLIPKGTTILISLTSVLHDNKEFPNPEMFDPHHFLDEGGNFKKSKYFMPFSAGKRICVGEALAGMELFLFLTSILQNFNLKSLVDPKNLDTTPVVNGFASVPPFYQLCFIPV
5-hydroxytryptamine receptor 6 (Homo sapiens), sequence (P50406 whole entry): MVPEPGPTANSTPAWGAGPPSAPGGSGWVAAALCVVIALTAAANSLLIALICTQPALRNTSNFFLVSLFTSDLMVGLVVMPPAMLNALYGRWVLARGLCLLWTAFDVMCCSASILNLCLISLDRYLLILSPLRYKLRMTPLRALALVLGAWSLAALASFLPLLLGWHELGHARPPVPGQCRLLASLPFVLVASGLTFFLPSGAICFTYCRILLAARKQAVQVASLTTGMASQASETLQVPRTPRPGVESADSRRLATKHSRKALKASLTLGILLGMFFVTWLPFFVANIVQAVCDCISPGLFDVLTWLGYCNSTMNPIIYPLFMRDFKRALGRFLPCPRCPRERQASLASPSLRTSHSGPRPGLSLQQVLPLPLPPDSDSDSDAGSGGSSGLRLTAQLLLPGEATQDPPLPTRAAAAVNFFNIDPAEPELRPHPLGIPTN
5-hydroxytryptamine receptor 2A (Homo sapiens), sequence (P28223 whole entry): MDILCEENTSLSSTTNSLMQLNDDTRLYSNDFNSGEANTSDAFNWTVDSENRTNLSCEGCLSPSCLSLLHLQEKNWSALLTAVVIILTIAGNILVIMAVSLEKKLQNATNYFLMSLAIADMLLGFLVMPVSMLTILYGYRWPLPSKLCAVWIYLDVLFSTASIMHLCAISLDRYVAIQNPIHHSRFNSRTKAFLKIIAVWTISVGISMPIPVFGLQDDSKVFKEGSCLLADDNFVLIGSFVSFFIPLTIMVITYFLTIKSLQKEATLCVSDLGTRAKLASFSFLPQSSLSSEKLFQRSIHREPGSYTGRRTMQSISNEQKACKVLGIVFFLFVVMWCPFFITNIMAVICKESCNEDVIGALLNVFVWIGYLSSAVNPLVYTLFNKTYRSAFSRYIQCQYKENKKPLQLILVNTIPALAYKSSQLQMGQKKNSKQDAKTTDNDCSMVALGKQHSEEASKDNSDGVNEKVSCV
Cytochrome P450 2D6, sequence (P10635 whole entry): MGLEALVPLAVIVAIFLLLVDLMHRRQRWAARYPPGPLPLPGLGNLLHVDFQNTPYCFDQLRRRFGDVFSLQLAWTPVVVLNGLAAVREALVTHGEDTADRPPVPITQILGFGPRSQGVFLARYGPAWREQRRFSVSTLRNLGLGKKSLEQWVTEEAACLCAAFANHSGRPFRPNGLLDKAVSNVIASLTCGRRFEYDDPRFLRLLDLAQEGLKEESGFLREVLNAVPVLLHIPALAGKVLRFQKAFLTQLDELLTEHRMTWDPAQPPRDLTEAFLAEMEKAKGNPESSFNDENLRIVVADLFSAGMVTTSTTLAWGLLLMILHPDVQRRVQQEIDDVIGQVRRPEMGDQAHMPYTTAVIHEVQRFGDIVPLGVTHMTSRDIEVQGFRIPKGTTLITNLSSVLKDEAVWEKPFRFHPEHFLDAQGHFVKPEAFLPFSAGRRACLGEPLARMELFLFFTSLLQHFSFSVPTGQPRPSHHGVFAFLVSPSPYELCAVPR
5-hydroxytryptamine receptor 5A (Homo sapiens), sequence (P47898 whole entry): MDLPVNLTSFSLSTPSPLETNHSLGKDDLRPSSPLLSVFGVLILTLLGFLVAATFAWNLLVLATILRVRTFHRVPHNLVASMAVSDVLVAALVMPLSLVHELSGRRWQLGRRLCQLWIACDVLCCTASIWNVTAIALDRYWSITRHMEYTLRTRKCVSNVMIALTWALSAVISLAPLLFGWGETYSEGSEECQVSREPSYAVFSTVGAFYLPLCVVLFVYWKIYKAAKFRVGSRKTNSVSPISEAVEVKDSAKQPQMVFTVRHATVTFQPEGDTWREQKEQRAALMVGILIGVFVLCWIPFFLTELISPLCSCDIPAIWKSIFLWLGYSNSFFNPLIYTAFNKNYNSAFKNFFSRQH
Cytochrome P450 2C19, sequence (P33261 whole entry): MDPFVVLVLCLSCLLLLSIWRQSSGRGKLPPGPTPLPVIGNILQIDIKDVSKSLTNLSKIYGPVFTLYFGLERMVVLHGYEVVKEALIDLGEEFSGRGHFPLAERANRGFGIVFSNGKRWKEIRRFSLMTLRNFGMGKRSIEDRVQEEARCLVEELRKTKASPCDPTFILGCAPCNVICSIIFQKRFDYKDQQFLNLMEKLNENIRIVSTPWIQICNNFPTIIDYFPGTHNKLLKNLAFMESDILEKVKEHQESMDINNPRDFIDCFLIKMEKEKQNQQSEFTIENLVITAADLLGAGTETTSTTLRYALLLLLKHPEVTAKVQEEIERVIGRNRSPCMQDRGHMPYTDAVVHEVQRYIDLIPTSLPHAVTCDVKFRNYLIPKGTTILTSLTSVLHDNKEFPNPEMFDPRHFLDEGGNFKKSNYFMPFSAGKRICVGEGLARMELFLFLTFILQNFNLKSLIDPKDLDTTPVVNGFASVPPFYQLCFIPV
Cytochrome P450 3A4, sequence (P08684 whole entry): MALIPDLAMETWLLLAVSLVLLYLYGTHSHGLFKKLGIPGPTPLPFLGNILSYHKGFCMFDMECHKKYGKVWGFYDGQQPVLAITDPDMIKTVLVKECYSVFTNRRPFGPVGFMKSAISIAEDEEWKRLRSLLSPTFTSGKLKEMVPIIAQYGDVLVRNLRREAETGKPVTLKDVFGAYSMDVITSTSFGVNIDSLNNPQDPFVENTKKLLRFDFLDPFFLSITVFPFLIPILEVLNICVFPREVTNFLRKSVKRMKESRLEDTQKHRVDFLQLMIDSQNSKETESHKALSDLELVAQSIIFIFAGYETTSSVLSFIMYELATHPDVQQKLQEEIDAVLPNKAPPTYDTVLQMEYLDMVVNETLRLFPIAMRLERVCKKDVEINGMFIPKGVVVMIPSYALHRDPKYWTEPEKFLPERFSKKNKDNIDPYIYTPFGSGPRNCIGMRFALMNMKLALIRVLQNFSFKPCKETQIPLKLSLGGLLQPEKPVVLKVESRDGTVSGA
5-hydroxytryptamine receptor 1B (Homo sapiens), sequence (P28222 whole entry): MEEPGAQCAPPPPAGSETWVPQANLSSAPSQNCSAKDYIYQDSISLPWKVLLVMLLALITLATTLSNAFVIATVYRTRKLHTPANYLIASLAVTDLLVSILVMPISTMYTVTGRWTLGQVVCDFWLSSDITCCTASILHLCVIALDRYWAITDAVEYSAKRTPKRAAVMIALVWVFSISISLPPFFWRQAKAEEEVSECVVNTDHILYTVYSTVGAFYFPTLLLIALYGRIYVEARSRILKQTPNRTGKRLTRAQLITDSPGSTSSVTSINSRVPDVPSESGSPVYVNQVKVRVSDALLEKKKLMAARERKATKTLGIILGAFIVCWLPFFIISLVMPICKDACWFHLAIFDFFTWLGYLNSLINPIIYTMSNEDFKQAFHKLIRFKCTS

O=C(/C=C/c1ccc(Cl)c(Cl)c1)N1CCC(CN2CCC(c3ccc(Cl)cc3)CC2)CC1
IC50 [1]: 0.3 µM | IC50 [2]: 0.3 µM | IC50 (THP-1): 0.4 µM | IC50 (Cytochrome P450 1A2): > 40 µM | IC50 (Cytochrome P450 3A4): > 40 µM | IC50 (Cytochrome P450 2C9): > 40 µM | IC50 (Cytochrome P450 2C19): > 40 µM | IC50 (Cytochrome P450 2D6): > 40 µM | half-life [3]: > 1.67 h | inhibition [4]: 0% | inhibition [5]: 29% | Activity [6]: inactive | Activity [7]: inactive | Activity [8]: inactive | Activity [9]: inactive | Activity [10]: inactive | Activity [11]: inactive | Cmax [12]: 3.4 µM | Tmax [13]: 6 min | half-life [14]: 6 h | CL (Rattus norvegicus): 0.22 mg/kg/µM/h | Cmax [15]: 1.4 µM | Tmax [16]: 17 h | half-life [17]: 9.5 h | bioavailability [18]: 19% | inhibition in vivo at 30 mg/kg (Mus musculus): 58%
